Data taken from article PMC5817915 (European journal of medicinal chemistry, 2017).
Structures can show the parent of a compound that is named as a salt.

Key:
PTPRZ1 = PTPRZ1 (Homo sapiens, UniProt P23471); assay: In vitro dephosphorylation assay, phosphate sensor reagent, p-NPP substrate; format: biochemical; settings: for inhibition at 1 µM: read-out: inhibition of the phosphatase activity of PTPRZ1
Procedure, shortened: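 Single-concentration screen: human recombinant PTPRZ1 (0.1 μM) incubated with test compound at 1.0 μM and p-NPP substrate. Phosphate release was detected with a phosphate sensor reagent by fluorescence (excitation 430 nm, emission 450 nm) and expressed as percent inhibition of phosphatase activity.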

PTP1B = biological target: T1, PTP1B (Homo sapiens, UniProt P18031); assay: In vitro dephosphorylation assay, phosphate sensor reagent, p-NPP substrate; format: biochemical; settings: from IC50 values of Table 2
T1 sequence (P18031 1-435): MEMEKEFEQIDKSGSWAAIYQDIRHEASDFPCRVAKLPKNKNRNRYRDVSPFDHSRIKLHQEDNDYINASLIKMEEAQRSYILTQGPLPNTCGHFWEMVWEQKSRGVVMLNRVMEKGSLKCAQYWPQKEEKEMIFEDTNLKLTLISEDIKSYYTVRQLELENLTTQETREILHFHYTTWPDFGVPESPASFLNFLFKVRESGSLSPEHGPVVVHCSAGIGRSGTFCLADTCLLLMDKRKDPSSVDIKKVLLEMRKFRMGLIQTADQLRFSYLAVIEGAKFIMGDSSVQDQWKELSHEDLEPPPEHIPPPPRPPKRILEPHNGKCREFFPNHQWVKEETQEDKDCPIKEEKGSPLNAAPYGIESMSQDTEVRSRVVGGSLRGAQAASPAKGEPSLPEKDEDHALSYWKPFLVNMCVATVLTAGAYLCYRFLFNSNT
Procedure, shortened: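 Human recombinant PTPRZ1 and PTP1B, each at 0.1 μM, tested against test compound at 0.001–100 μM with p-NPP as substrate. Released inorganic phosphate was detected with a phosphate sensor reagent as a fluorescence increase (excitation 430 nm, emission 450 nm). IC50 values were calculated for each enzyme, and selectivity was judged by comparing the PTPRZ1 and PTP1B IC50s.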

TrkA (Tyr490) = assay: Western blot of TrkA phosphorylation in SH-SY5Y cells; format: cell-based, human; settings: SH-SY5Y cells, 1.0, 5.0 and 10.0 μM, 20 minutes
Procedure, shortened: (§1)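 Human SH-SY5Y cells, grown in EMEM/F12 (1:1) with 10% FBS at 37 °C and 5% CO2, were switched to serum-free medium just before treatment. They were then exposed to test compound (1.0, 5.0, 10.0 μM) or DMSO vehicle for 20 min and lysed in Tris-HCl pH 7.5/Triton buffer with phosphatase and protease inhibitors. Lysate (20 μg protein) was run on SDS-PAGE and blotted to PVDF. Blots were probed for phospho-TrkA (Y490) or phospho-ALK (Y1278), reprobed for total TrkA or ALK, and detected by ECL. Densitometry data are mean ± S.E.M., analysed by one-way ANOVA with Tukey post-hoc.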

PC12 cells = assay: Amphetamine-induced toxicity, cell viability by MTT; format: cell-based, Rat; settings: amphetamine 1 mM, compound 1.0 μM, 24 hours
Procedure, shortened: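 Rat PC12 cells grown in RPMI-1640 with 10% FBS, seeded at 10^4 cells/well, then co-incubated with amphetamine (1.0 mM) and test compound (1.0 μM). For MTT, cells were PBS-washed and given fresh medium with MTT (5 mg/mL stock) for 4 h. Formazan was dissolved in DMSO with 10 min shaking at RT, and absorbance read at 570 nm. Data are mean ± S.E.M., analysed by one-way ANOVA with Tukey post-hoc.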

ALK (Tyr1278) = assay: Western blot of ALK phosphorylation in SH-SY5Y cells; format: cell-based, human; settings: SH-SY5Y cells, 1.0, 5.0 and 10.0 μM, 20 minutes
Procedure, shortened: as §1

HeLa cells = assay: Total tyrosine phosphorylation ELISA; format: cell-based; settings: at any of 0.1, 1.0 and 10.0 μM
Procedure, shortened: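 HeLa cells in RPMI-1640 with 10% FBS were seeded at 2 × 10^4 cells/well in triplicate and serum-starved 24 h. They were then treated 10 min with test compound at 0.1, 1.0 or 10.0 μM, with 0.25% DMSO as vehicle control and EGF (50 ng/mL, 10 min) as positive control. Total phosphotyrosine was measured with a tyrosine phosphorylation ELISA kit and compared with vehicle.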

alcohol-induced reward = settings: mice; cited from earlier work
[1] = In vivo permeability study, GC-MS detection in plasma and brain; settings: mice, 1h post-gavage, 60 mg/kg
Procedure, shortened: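 Mice were dosed by oral gavage at 60 mg/kg and killed 1 h later; brain and plasma were collected. Brain (50–100 mg) was bead-homogenised in ethyl acetate, then the supernatant was dried and taken up in heptane. Plasma (100 μL) was precipitated with 3 volumes of cold methanol at -2 °C for 20 min, dried and reconstituted in heptane. Samples were analysed by GC-MS (EI 70 eV), quantifying the extracted ion at m/z 191.0137 (LOQ ~70 ng/mL).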

Sequence of PTPRZ1 (P23471 25-2315): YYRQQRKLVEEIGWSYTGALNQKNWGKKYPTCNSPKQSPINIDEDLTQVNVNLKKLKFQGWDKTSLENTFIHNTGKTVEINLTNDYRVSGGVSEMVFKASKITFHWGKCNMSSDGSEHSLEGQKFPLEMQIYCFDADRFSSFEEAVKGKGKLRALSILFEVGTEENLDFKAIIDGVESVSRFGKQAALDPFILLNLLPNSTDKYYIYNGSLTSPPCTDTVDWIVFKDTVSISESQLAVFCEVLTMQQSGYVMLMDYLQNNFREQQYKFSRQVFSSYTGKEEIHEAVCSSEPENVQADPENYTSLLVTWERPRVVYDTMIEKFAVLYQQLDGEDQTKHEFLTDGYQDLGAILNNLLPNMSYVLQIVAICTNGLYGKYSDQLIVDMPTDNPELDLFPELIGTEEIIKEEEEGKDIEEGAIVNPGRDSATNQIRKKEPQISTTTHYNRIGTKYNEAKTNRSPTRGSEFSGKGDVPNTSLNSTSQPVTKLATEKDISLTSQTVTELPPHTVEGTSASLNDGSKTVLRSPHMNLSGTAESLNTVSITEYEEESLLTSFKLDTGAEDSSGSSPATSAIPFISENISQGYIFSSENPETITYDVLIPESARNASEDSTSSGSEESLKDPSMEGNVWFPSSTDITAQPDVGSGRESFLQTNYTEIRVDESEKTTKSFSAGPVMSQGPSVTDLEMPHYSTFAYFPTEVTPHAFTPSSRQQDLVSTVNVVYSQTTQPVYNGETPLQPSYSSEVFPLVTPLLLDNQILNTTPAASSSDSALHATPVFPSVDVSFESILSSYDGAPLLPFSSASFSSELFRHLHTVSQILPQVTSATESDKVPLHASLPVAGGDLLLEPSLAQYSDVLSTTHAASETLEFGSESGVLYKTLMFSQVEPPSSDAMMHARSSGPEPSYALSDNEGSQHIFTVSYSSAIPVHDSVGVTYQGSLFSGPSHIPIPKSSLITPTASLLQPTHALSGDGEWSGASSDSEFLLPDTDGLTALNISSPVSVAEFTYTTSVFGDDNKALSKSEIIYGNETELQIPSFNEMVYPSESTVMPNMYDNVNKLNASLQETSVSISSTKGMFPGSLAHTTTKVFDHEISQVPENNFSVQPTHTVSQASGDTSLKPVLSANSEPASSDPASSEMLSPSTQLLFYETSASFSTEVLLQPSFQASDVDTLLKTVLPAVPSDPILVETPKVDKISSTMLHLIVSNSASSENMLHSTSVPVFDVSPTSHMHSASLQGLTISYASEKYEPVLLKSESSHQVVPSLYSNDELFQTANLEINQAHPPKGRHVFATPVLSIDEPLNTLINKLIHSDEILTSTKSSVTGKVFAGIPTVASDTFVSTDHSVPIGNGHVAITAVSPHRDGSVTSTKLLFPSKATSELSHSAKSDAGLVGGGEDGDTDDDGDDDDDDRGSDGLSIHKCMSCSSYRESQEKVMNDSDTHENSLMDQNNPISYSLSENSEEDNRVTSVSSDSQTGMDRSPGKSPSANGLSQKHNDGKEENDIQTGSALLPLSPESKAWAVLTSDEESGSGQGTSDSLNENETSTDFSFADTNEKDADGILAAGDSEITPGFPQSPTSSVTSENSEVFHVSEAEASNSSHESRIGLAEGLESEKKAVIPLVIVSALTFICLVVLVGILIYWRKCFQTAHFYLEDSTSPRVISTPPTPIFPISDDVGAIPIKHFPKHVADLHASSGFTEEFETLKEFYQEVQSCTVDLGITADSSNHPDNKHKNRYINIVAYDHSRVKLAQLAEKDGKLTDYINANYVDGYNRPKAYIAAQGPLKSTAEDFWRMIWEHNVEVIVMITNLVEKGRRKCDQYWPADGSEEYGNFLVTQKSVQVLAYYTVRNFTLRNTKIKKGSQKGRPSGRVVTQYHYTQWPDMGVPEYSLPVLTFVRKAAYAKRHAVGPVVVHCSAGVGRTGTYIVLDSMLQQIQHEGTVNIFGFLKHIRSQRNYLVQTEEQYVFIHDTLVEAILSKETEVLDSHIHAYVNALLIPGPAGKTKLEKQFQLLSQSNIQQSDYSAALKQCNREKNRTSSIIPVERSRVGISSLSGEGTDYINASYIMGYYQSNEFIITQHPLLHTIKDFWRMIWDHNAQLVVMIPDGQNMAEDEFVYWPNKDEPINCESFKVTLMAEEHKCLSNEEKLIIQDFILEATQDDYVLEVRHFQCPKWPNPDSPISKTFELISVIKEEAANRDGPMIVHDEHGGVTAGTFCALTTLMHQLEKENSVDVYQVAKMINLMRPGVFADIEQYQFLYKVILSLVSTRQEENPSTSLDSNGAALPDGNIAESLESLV

SMILES | selectivity PTPRZ1 versus PTP1B (PTP1B) | inhibition at 1 µM (PTPRZ1) [%] | increase of Phospho-Tyr levels (HeLa cells) [%] | also measured
O=S(=O)(c1ccc(COc2ccc(S(=O)(=O)C(F)(F)F)cc2)cc1)C(F)(F)F [compound 1, 1-((Trifluoromethyl)sulfonyl)-4-((4-((trifluoromethyl)sulfonyl)benzyl)oxy)benzene, reference compound] |  |  |  | PTPRZ1 phosphatase activity inhibition (PTPRZ1): failed to inhibit PTPRZ1 phosphatase activity
O=C(Cc1ccc(SC(F)(F)F)cc1)NCc1ccc(SC(F)(F)F)cc1 [4c, N-(4-((Trifluoromethyl)thio)benzyl)-2-(4-((trifluoromethyl)thio)phenyl)acetamide] | remarkable selectivity against PTP1B |  |  | 
FC(F)(F)Sc1ccc(CNCc2ccc(SC(F)(F)F)cc2)cc1 [12b, Bis(4-((trifluoromethyl)thio)benzyl)amine hydrochloride] | strongly and selectively inhibit PTPRZ1 | ≥ 10 |  | increase of tyrosine phosphorylation of TrkA (TrkA (Tyr490)): 2–3 fold; effect on amphetamine-induced loss of PC12 cell viability (PC12 cells): the same trend was observed; increase in phosphorylation of ALK 140 kDa isoform (ALK (Tyr1278)): 2 fold
FC(F)(F)Sc1ccc(NCc2ccccc2)cc1 [12d, N-benzyl-4-((trifluoromethyl)thio)aniline] |  | ≥ 10 | ≥ 10 | 
FC(F)(F)Sc1ccc(COc2ccc(SC(F)(F)F)cc2)cc1 [10a, (Trifluoromethyl)(4-((4-((trifluoromethyl)thio)benzyl)oxy)phenyl)sulfane] | strongly and selectively inhibit PTPRZ1 | ≥ 10 | ≥ 10 | effect on alcohol-induced reward (alcohol-induced reward): completely blocked alcohol-induced reward in mice; increase of tyrosine phosphorylation of TrkA (TrkA (Tyr490)): 2–3 fold; effect on amphetamine-induced loss of PC12 cell viability (PC12 cells): significantly prevented amphetamine-induced loss of PC12 cell viability; ability to cross the BBB [1]: can cross the BBB
FC(F)(F)Sc1ccc(CN(Cc2ccc(SC(F)(F)F)cc2)Cc2ccc(SC(F)(F)F)cc2)cc1 [compound 13, tris(4-((trifluoromethyl)thio)benzyl)amine] |  |  | ≥ 10 | 
O=C(Cc1ccc(S(=O)(=O)C(F)(F)F)cc1)Nc1ccc(S(=O)(=O)C(F)(F)F)cc1 [5b, N,2-bis(4-((trifluoromethyl)sulfonyl)phenyl)acetamide] |  | ≥ 10 |  | 
